Data published in ChEMBL document CHEMBL1145069, “Stereospecific synthesis of 5-substituted 2-bisarylthiocyclopentane carboxylic acids as specific matrix metalloproteinase inhibitors” (J Med Chem, 2003).
Where “and” joins values, the source holds several entries; their conditions need not be identical. Identical values can stand only once.

Tested on: not listed separately
Assay: In vivo maximum plasma concentration was determined in mice after 5 mg/kg (iv) administration
Assay type: ADME, organism-based
Design: route intravenous, dose 5 mg/kg
Conditions: mouse

Row | Cmax | Compound
1 | 40 µg/mL | O=C(O)[C@H]1[C@H](CN2C(=O)c3ccccc3C2=O)CC[C@@H]1SCCc1ccc(-c2ccc(F)cc2)cc1
2 | 40 µg/mL | O=C(O)[C@H]1[C@H](Cn2nnc3ccccc3c2=O)CC[C@@H]1Sc1ccc(-c2ccc(Cl)cc2)cc1

Tested on: not listed separately
Assay: In vivo maximum plasma concentration was determined in mice after 50 mg/kg (ip) administration
Assay type: ADME, organism-based
Design: route intraperitoneal, dose 50 mg/kg
Conditions: mouse

Row | Cmax | Compound
3 | 130 µg/mL | O=C(O)[C@H]1[C@H](CN2C(=O)c3ccccc3C2=O)CC[C@@H]1SCCc1ccc(-c2ccc(F)cc2)cc1
4 | 203 µg/mL | O=C(O)[C@H]1[C@H](Cn2nnc3ccccc3c2=O)CC[C@@H]1Sc1ccc(-c2ccc(Cl)cc2)cc1

Tested on: not listed separately
Assay: In vivo maximum plasma concentration was determined in mice after 50 mg/kg (po) administration
Assay type: ADME, organism-based
Design: route oral, dose 50 mg/kg
Conditions: mouse

Row | Cmax | Compound
5 | 107 µg/mL | O=C(O)[C@H]1[C@H](CN2C(=O)c3ccccc3C2=O)CC[C@@H]1SCCc1ccc(-c2ccc(F)cc2)cc1
6 | 93 µg/mL | O=C(O)[C@H]1[C@H](Cn2nnc3ccccc3c2=O)CC[C@@H]1Sc1ccc(-c2ccc(Cl)cc2)cc1

Organism: Homo sapiens
Assay: In vitro metabolic stability and first pass metabolism was evaluated in human hepatic microsomes
Assay type: ADME, Liver
Conditions: not given

Row | MF | Compound
7 | 62% | O=C(O)[C@H]1[C@H](CN2C(=O)c3ccccc3C2=O)CC[C@@H]1SCCc1ccc(-c2ccc(F)cc2)cc1
8 | 100% | O=C(O)[C@H]1[C@H](Cn2nnc3ccccc3c2=O)CC[C@@H]1Sc1ccc(-c2ccc(Cl)cc2)cc1
9 | 91% | O=C(O)[C@H]1[C@H](CN2C(=O)c3ccccc3C2=O)CC[C@@H]1S(=O)(=O)CCc1ccc(-c2ccc(Cl)cc2)cc1

Organism: Homo sapiens
Assay: In vitro absorption was measured in Caco-2 cell
Assay type: ADME
Conditions: not given

Row | Absorption | Compound
10 | 90% | O=C(O)[C@H]1[C@H](CN2C(=O)c3ccccc3C2=O)CC[C@@H]1SCCc1ccc(-c2ccc(F)cc2)cc1
11 | 95% | O=C(O)[C@H]1[C@H](Cn2nnc3ccccc3c2=O)CC[C@@H]1Sc1ccc(-c2ccc(Cl)cc2)cc1
12 | 92% | O=C(O)[C@H]1[C@H](CN2C(=O)c3ccccc3C2=O)CC[C@@H]1S(=O)(=O)CCc1ccc(-c2ccc(Cl)cc2)cc1

Tested on: not listed separately
Assay: Bioavailability in mouse (dose 50 mg/kg i.p.)
Assay type: ADME, organism-based
Conditions: in vivo, ip

Row | bioavailability | Compound
13 | 100% | O=C(O)[C@H]1[C@H](CN2C(=O)c3ccccc3C2=O)CC[C@@H]1SCCc1ccc(-c2ccc(F)cc2)cc1
14 | 100% | O=C(O)[C@H]1[C@H](Cn2nnc3ccccc3c2=O)CC[C@@H]1Sc1ccc(-c2ccc(Cl)cc2)cc1

Tested on: not listed separately
Assay: Bioavailability in mouse (dose 50 mg/kg p.o.)
Assay type: ADME, organism-based
Conditions: in vivo, po

Row | bioavailability | Compound
15 | 93% | O=C(O)[C@H]1[C@H](CN2C(=O)c3ccccc3C2=O)CC[C@@H]1SCCc1ccc(-c2ccc(F)cc2)cc1
16 | 69% | O=C(O)[C@H]1[C@H](Cn2nnc3ccccc3c2=O)CC[C@@H]1Sc1ccc(-c2ccc(Cl)cc2)cc1

Tested on: not listed separately
Assay: In vivo half life in mice after 5 mg/kg (iv) administration
Assay type: ADME, organism-based
Design: dose 5 mg/kg
Conditions: mouse

Row | half-life | Compound
17 | 3.5 h | O=C(O)[C@H]1[C@H](CN2C(=O)c3ccccc3C2=O)CC[C@@H]1SCCc1ccc(-c2ccc(F)cc2)cc1
18 | 3.4 h | O=C(O)[C@H]1[C@H](Cn2nnc3ccccc3c2=O)CC[C@@H]1Sc1ccc(-c2ccc(Cl)cc2)cc1

Organism: Rattus norvegicus
Assay: In vitro metabolic stability and first pass metabolism was evaluated in rat hepatic microsomes
Assay type: ADME, Liver
Conditions: not given

Row | MF | Compound
19 | 55% | O=C(O)[C@H]1[C@H](CN2C(=O)c3ccccc3C2=O)CC[C@@H]1SCCc1ccc(-c2ccc(F)cc2)cc1
20 | 74% | O=C(O)[C@H]1[C@H](Cn2nnc3ccccc3c2=O)CC[C@@H]1Sc1ccc(-c2ccc(Cl)cc2)cc1
21 | 58% | O=C(O)[C@H]1[C@H](CN2C(=O)c3ccccc3C2=O)CC[C@@H]1S(=O)(=O)CCc1ccc(-c2ccc(Cl)cc2)cc1

Tested on: not listed separately
Assay: In vivo half life in mice after 50 mg/kg (ip) administration
Assay type: ADME, organism-based
Design: dose 50 mg/kg
Conditions: mouse

Row | half-life | Compound
22 | 4 h | O=C(O)[C@H]1[C@H](CN2C(=O)c3ccccc3C2=O)CC[C@@H]1SCCc1ccc(-c2ccc(F)cc2)cc1
23 | 4 h | O=C(O)[C@H]1[C@H](Cn2nnc3ccccc3c2=O)CC[C@@H]1Sc1ccc(-c2ccc(Cl)cc2)cc1

Tested on: not listed separately
Assay: In vivo half life in mice after 50 mg/kg (po) administration
Assay type: ADME, organism-based
Design: dose 50 mg/kg
Conditions: mouse

Row | half-life | Compound
24 | 4 h | O=C(O)[C@H]1[C@H](CN2C(=O)c3ccccc3C2=O)CC[C@@H]1SCCc1ccc(-c2ccc(F)cc2)cc1
25 | 3 h | O=C(O)[C@H]1[C@H](Cn2nnc3ccccc3c2=O)CC[C@@H]1Sc1ccc(-c2ccc(Cl)cc2)cc1

Target: Matrix metalloproteinase-9 (Homo sapiens, UniProt P14780)
Assay: Inhibitory activity against matrix metalloprotease-9 (MMP9)
Conditions: not given

Chain of Matrix metalloproteinase-9 (P14780 whole entry): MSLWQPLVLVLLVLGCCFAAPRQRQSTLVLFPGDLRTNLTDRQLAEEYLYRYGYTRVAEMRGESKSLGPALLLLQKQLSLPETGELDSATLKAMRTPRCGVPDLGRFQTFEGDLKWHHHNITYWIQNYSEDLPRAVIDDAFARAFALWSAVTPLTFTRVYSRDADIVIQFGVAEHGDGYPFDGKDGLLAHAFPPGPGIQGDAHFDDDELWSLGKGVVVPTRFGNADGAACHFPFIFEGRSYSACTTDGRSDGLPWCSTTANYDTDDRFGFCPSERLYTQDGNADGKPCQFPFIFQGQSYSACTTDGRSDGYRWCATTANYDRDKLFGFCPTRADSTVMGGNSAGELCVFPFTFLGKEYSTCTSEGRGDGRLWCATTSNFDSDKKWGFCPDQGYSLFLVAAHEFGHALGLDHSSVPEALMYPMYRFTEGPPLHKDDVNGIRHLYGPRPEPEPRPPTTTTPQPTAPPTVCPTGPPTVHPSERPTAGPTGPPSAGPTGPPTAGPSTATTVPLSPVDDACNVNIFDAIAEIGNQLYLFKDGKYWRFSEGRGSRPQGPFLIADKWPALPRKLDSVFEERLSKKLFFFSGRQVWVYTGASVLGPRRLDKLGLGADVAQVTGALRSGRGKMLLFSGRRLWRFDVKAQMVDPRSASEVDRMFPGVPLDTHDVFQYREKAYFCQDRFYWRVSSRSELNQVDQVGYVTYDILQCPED

Row | IC50 | Compound
26 | 26 nM | O=C(O)[C@H]1[C@H](CN2C(=O)c3ccccc3C2=O)CC[C@@H]1SCCc1ccc(-c2ccc(F)cc2)cc1
27 | 39 nM | O=C(O)[C@H]1[C@H](CN2C(=O)c3ccccc3C2=O)CC[C@@H]1S(=O)(=O)CCc1ccc(-c2ccc(Cl)cc2)cc1

Target: T1, Interstitial collagenase (Homo sapiens, UniProt P03956)
T1 sequence (P03956 whole entry): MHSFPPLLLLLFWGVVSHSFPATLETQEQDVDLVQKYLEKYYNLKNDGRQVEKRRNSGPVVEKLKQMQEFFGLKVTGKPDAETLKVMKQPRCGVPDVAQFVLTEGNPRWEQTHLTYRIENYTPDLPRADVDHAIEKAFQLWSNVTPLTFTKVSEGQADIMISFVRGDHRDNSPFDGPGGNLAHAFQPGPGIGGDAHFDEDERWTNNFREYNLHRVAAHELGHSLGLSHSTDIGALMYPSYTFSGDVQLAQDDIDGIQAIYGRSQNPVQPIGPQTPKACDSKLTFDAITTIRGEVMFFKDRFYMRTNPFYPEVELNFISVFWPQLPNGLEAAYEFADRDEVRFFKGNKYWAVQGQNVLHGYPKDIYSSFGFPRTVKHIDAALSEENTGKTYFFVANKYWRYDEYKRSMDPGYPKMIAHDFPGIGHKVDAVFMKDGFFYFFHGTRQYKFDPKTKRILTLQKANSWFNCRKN
Assay: Inhibitory activity against matrix metalloprotease-1 (MMP1)
Conditions: not given

Row | IC50 | Compound
28 | 6000 nM | O=C(O)[C@H]1[C@H](CN2C(=O)c3ccccc3C2=O)CC[C@@H]1SCCc1ccc(-c2ccc(F)cc2)cc1
29 | > 100000 nM and 12000 nM | O=C(O)[C@H]1[C@H](Cn2nnc3ccccc3c2=O)CC[C@@H]1Sc1ccc(-c2ccc(Cl)cc2)cc1
30 | 5400 nM | O=C(O)[C@H]1[C@H](CN2C(=O)c3ccccc3C2=O)CC[C@@H]1S(=O)(=O)CCc1ccc(-c2ccc(Cl)cc2)cc1

Target: 72 kDa type IV collagenase (Homo sapiens, UniProt P08253)
Assay: Inhibitory activity against matrix metalloprotease-2 (MMP2)
Conditions: not given

Chain of 72 kDa type IV collagenase (P08253 whole entry): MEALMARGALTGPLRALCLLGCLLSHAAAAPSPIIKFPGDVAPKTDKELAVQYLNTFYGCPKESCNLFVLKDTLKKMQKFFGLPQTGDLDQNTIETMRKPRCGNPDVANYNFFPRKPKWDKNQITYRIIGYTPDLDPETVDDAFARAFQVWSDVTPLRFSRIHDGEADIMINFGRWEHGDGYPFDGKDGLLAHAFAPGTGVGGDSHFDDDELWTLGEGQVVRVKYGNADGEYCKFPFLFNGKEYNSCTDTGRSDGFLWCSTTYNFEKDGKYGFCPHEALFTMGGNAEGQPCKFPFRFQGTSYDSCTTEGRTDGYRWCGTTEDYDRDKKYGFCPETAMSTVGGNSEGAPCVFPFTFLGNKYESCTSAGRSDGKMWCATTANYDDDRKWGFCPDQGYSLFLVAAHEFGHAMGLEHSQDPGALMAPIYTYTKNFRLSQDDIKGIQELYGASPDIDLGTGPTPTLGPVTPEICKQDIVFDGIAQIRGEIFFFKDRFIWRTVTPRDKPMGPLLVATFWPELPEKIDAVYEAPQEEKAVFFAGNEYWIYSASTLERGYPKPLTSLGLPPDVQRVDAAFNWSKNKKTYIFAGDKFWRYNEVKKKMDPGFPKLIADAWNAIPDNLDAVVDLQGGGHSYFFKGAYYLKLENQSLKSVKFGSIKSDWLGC

Row | IC50 | Compound
31 | 62 nM | O=C(O)[C@H]1[C@H](CN2C(=O)c3ccccc3C2=O)CC[C@@H]1SCCc1ccc(-c2ccc(F)cc2)cc1
32 | 76 nM | O=C(O)[C@H]1[C@H](CN2C(=O)c3ccccc3C2=O)CC[C@@H]1S(=O)(=O)CCc1ccc(-c2ccc(Cl)cc2)cc1

Target: Collagenase 3 (Homo sapiens, UniProt P45452)
Assay: Inhibitory activity against matrix metalloprotease-13 (MMP13)
Conditions: not given

Row | IC50 | Compound
33 | 248 nM | O=C(O)[C@H]1[C@H](CN2C(=O)c3ccccc3C2=O)CC[C@@H]1SCCc1ccc(-c2ccc(F)cc2)cc1
34 | 808 nM | O=C(O)[C@H]1[C@H](CN2C(=O)c3ccccc3C2=O)CC[C@@H]1S(=O)(=O)CCc1ccc(-c2ccc(Cl)cc2)cc1

Tested on: Mus musculus
Assay: Tested for antitumor activity in mice against B16F10 melanoma measured as reduction in number of metastases at 100 mg/kg (ip)
Assay type: functional
Conditions: not given
Outline: (§1)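 B16-F10 cells passaged in vitro, then 2×10^5 cells per mouse injected into the tail vein of B6D2F1 mice in PBS with 0.5% foetal calf serum. 7 mice per group. Dosing i.p. or p.o. 1 h before inoculation, then daily for 3 days (four doses). Lungs collected on day 11 and fixed in Bouin's fluid. Metastases per lung (total and ≥1 mm) given as % of control mean.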

Row | Compound | No. of metastases
35 | O=C(O)[C@H]1[C@H](CN2C(=O)c3ccccc3C2=O)CC[C@@H]1SCCc1ccc(-c2ccc(F)cc2)cc1 | 32.5
36 | O=C(O)[C@H]1[C@H](Cn2nnc3ccccc3c2=O)CC[C@@H]1Sc1ccc(-c2ccc(Cl)cc2)cc1 | 30
37 | O=C(O)[C@H]1[C@H](CN2C(=O)c3ccccc3C2=O)CC[C@@H]1S(=O)(=O)CCc1ccc(-c2ccc(Cl)cc2)cc1 | 78

Tested on: Mus musculus
Assay: Tested for antitumor activity in mice against B16F10 melanoma measured as reduction in number of metastases at 100 mg/kg (po)
Assay type: functional
Conditions: not given
Outline: as §1

Row | Compound | No. of metastases
38 | O=C(O)[C@H]1[C@H](CN2C(=O)c3ccccc3C2=O)CC[C@@H]1SCCc1ccc(-c2ccc(F)cc2)cc1 | 72
39 | O=C(O)[C@H]1[C@H](Cn2nnc3ccccc3c2=O)CC[C@@H]1Sc1ccc(-c2ccc(Cl)cc2)cc1 | 70

Tested on: Mus musculus
Assay: Tested for antitumor activity in mice against B16F10 melanoma measured as reduction in number of metastases at 200 mg/kg (ip)
Assay type: functional
Conditions: not given
Outline: as §1

Row | Compound | No. of metastases
40 | O=C(O)[C@H]1[C@H](CN2C(=O)c3ccccc3C2=O)CC[C@@H]1SCCc1ccc(-c2ccc(F)cc2)cc1 | 24.5
41 | O=C(O)[C@H]1[C@H](CN2C(=O)c3ccccc3C2=O)CC[C@@H]1S(=O)(=O)CCc1ccc(-c2ccc(Cl)cc2)cc1 | 109

Tested on: Mus musculus
Assay: Tested for antitumor activity in mice against B16F10 melanoma measured as reduction in number of metastases at 200 mg/kg (po)
Assay type: functional
Conditions: not given
Outline: as §1

Row | Compound | No. of metastases
42 | O=C(O)[C@H]1[C@H](CN2C(=O)c3ccccc3C2=O)CC[C@@H]1SCCc1ccc(-c2ccc(F)cc2)cc1 | 68
43 | O=C(O)[C@H]1[C@H](Cn2nnc3ccccc3c2=O)CC[C@@H]1Sc1ccc(-c2ccc(Cl)cc2)cc1 | 74.5

Tested on: Mus musculus
Assay: Tested for antitumor activity in mice against B16F10 melanoma measured as reduction in number of metastases at 25 mg/kg (ip)
Assay type: functional
Conditions: not given
Outline: as §1

Row | Compound | No. of metastases
44 | O=C(O)[C@H]1[C@H](Cn2nnc3ccccc3c2=O)CC[C@@H]1Sc1ccc(-c2ccc(Cl)cc2)cc1 | 45

Tested on: Mus musculus
Assay: Tested for antitumor activity in mice against B16F10 melanoma measured as reduction in number of metastases at 50 mg/kg (ip)
Assay type: functional
Conditions: not given
Outline: as §1

Row | Compound | No. of metastases
45 | O=C(O)[C@H]1[C@H](Cn2nnc3ccccc3c2=O)CC[C@@H]1Sc1ccc(-c2ccc(Cl)cc2)cc1 | 39

Target: Stromelysin-1 (Homo sapiens, UniProt P08254)
Assay: Inhibitory activity against matrix metalloprotease-3 (MMP3)
Conditions: not given

Chain of Stromelysin-1 (P08254 whole entry): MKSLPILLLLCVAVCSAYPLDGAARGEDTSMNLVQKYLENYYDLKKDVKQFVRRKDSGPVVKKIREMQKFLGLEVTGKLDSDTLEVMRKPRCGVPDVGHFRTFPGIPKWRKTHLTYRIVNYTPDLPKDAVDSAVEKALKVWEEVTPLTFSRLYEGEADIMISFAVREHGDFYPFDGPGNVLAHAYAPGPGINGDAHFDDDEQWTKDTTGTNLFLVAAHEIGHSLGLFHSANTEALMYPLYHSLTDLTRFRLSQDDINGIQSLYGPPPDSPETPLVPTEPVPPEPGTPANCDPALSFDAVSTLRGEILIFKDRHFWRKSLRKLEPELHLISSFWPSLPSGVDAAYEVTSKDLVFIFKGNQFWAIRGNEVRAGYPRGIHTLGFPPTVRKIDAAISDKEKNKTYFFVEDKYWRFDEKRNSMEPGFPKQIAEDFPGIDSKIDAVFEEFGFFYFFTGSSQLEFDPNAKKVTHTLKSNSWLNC

Row | IC50 | Compound
46 | 60 nM | O=C(O)[C@H]1[C@H](CN2C(=O)c3ccccc3C2=O)CC[C@@H]1SCCc1ccc(-c2ccc(F)cc2)cc1
47 | 64 nM | O=C(O)[C@H]1[C@H](CN2C(=O)c3ccccc3C2=O)CC[C@@H]1S(=O)(=O)CCc1ccc(-c2ccc(Cl)cc2)cc1
